Source: ChEMBL document CHEMBL1121748, “Antimycotic imidazoles. 5. Synthesis and antimycotic properties of 1-[[2-aryl-4-(arylalkyl)-1,3-dioxolan-2-yl]methyl]-1H-imidazoles” (1981)

Key:
Candida albicans = test: Antifungal activity against Candida albicans; type: functional
Candida tropicalis = test: Antifungal activity against Candida tropicalis; type: functional
[1] = tested on: Staphylococcus haemolyticus; test: Antibacterial against Staphylococcus hemolyticus; type: functional
[2] = tested on: Erysipelothrix rhusiopathiae; test: Antibacterial activity against Erysipelothrix insidiosa; type: functional
Streptococcus pyogenes = test: Antibacterial activity against Streptococcus pyogenes; type: functional
Aspergillus fumigatus = test: Antifungal activity against Aspergillus fumigatus; type: functional
Phialophora verrucosa [3] = test: Antifungal activity against Phialophora verrucosa; type: functional
Mucor = test: Antifungal activity against Mucor species; type: functional
[4] = tested on: Trichophyton mentagrophytes; test: Compound was tested for antifungal activity against Trichophyton mentagrophytes
Microsporum canis = test: Antifungal activity against Microsporum canis; type: functional
Trichophyton rubrum = test: Antifungal activity against Trichophyton rubrum; type: functional
Sporothrix schenckii = test: Antifungal activity against Sporothrix schenck ii; type: functional
[5] = Ratio of animals cured to that of animals infected, tested in vivo for antifungal activity against vaginal candidosis in rat; 1/2
Saprolegnia [6] = test: Antifungal activity against Saprolegnia species; type: functional
Cryptococcus neoformans = test: Antifungal activity against Cryptococcus neoformans; type: functional
Saprolegnia [7] = test: compound was tested for antifungal activity against Saprolegnia species; type: functional
Trichophyton benhamiae = test: Antifungal activity against Trichophyton mentagrophytes; type: functional, trychophyton mentagrophytes
[8] = Ratio of animals cured to that of animals infected, tested in vivo for antifungal activity against cutaneous candidosis in guinea pig; 0/2; type: functional
[9] = Ratio of animals cured to that of animals […], Tested in vivo for antifungal activity against vaginal candidosis in rat; 2/4; type: functional
[10] = Ratio of animals cured to that of animals infected, tested in vivo for antifungal activity against cutaneous candidosis in guinea pig; 3/4; type: functional
[11] = Ratio of animals cured to that of animals infected, tested in vivo for antifungal activity against vaginal candidosis in rat; 0/2
[12] = Ratio of animals cured to that of animals infected, tested in vivo for antifungal activity against cutaneous candidosis in guinea pig; 1/2; type: functional
[13] = Ratio of animals cured to that of animals infected, tested in vivo for antifungal activity against vaginal candidosis in rat; 0/2; type: functional
In short: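 Rat experimental vaginal candidosis. Compounds were given orally as a suspension in polyethylene glycol 200 at 10 mg/kg/day for 14 consecutive days.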

[14] = Ratio of animals cured to that of animals […], Tested in vivo for antifungal activity against vaginal candidosis in rat; 0/2; type: functional
Phialophora verrucosa [15] = test: compound was tested for antifungal activity against Phialophora verrucosa; type: functional
[16] = Ratio of animals cured to that of animals infected, tested in vivo for antifungal activity against cutaneous candidosis in guinea pig; 4/13; type: functional
[17] = Ratio of animals cured to that of animals […], Tested in vivo for antifungal activity against vaginal candidosis in rat; 0/6; type: functional

Compound | Inhibition (Candida albicans) | Inhibition (Candida tropicalis) | Inhibition [1] | Inhibition [2] | Inhibition (Streptococcus pyogenes) | Inhibition (Aspergillus fumigatus) | Inhibition (Phialophora verrucosa [3]) | Inhibition (Mucor) | Inhibition (Microsporum canis) | Inhibition (Trichophyton rubrum) | Inhibition (Sporothrix schenckii) | Inhibition (Saprolegnia [6]) | Inhibition (Cryptococcus neoformans) | Inhibition (Trichophyton benhamiae) | also measured
Cc1ccc(C2COC(Cn3ccnc3)(c3ccc(Br)cc3)O2)cc1 (centres undefined) | 10 µg/mL | >100 µg/mL | 10 µg/mL | 1 µg/mL | 10 µg/mL | <1 µg/mL | 100 µg/mL | 10 µg/mL | <1 µg/mL | <1 µg/mL | 100 µg/mL | 100 µg/mL | 10 µg/mL |  | Inhibition [4]: 10 µg/mL; Ratio [5]: 1
Clc1ccc(C2COC(Cn3ccnc3)(c3ccccc3)O2)c(Cl)c1 (centres undefined) | >100 µg/mL | >100 µg/mL | 10 µg/mL | 10 µg/mL | 1 µg/mL | 10 µg/mL | 100 µg/mL | 100 µg/mL | 10 µg/mL | <1 µg/mL | 10 µg/mL |  | 10 µg/mL | <1 µg/mL | Inhibition (Saprolegnia [7]): 100 µg/mL; Ratio [8]: 0
COc1ccc(CCC2COC(Cn3ccnc3)(c3ccc(Cl)cc3Cl)O2)cc1 (centres undefined) | 100 µg/mL | 10 µg/mL | 100 µg/mL | <1 µg/mL | <1 µg/mL | <1 µg/mL | 100 µg/mL | 100 µg/mL | 1 µg/mL | <1 µg/mL | 10 µg/mL | 100 µg/mL | 1 µg/mL | <1 µg/mL | Ratio [9]: 0.5; Ratio [8]: 0
Clc1ccc(C2(Cn3ccnc3)OCC(c3ccc(Br)cc3)O2)c(Cl)c1 (centres undefined) | 100 µg/mL | 10 µg/mL | 10 µg/mL | 1 µg/mL | 1 µg/mL | <1 µg/mL | 100 µg/mL | 10 µg/mL | <1 µg/mL | <1 µg/mL | 10 µg/mL | 100 µg/mL | <1 µg/mL | <1 µg/mL | Ratio [10]: 0.75; Ratio [11]: 0
Clc1ccc(C2COC(Cn3ccnc3)(c3ccccc3)O2)cc1 (centres undefined) | >100 µg/mL | 100 µg/mL | 100 µg/mL | 1 µg/mL | 1 µg/mL | 10 µg/mL | 100 µg/mL | 100 µg/mL | <1 µg/mL | <1 µg/mL | 10 µg/mL | 100 µg/mL | 10 µg/mL | <1 µg/mL | Ratio [12]: 1; Ratio [13]: 0
Clc1ccc(C2(Cn3ccnc3)OCC(CCc3ccccc3)O2)c(Cl)c1 (centres undefined) | 100 µg/mL | 10 µg/mL | 10 µg/mL | <1 µg/mL | <1 µg/mL | <1 µg/mL |  | 10 µg/mL | <1 µg/mL | <1 µg/mL | <1 µg/mL | 100 µg/mL | <1 µg/mL | <1 µg/mL | Ratio [14]: 0; Inhibition (Phialophora verrucosa [15]): 100 µg/mL
Clc1ccc(COC(Cn2ccnc2)c2ccc(Cl)cc2Cl)c(Cl)c1 (centres undefined) [MICONAZOLE] | 10 µg/mL | 100 µg/mL | 10 µg/mL | <1 µg/mL | <1 µg/mL | 10 µg/mL | 100 µg/mL | >100 µg/mL | 1 µg/mL | <1 µg/mL | 1 µg/mL | 10 µg/mL | 1 µg/mL | <1 µg/mL | Ratio [16]: 0.31; Ratio [17]: 0
